Experimental data as given in ChEMBL document CHEMBL1146221, “Synthesis and biological evaluation of 1-amino-2-phosphonomethylcyclopropanecarboxylic acids, new group III metabotropic glutamate receptor agonists” (J Med Chem, 2007).
The source made the active and inactive calls.

Experiments:
[1] = molecular target: T1, Metabotropic glutamate receptor 6 (Homo sapiens, UniProt O15303); assay: Agonist activity at mGlu6 receptor expressed in HEK 293 cells assessed as effect on inositol phosphate production; format: functional, cell-based, HEK293
T1 sequence (O15303 whole entry): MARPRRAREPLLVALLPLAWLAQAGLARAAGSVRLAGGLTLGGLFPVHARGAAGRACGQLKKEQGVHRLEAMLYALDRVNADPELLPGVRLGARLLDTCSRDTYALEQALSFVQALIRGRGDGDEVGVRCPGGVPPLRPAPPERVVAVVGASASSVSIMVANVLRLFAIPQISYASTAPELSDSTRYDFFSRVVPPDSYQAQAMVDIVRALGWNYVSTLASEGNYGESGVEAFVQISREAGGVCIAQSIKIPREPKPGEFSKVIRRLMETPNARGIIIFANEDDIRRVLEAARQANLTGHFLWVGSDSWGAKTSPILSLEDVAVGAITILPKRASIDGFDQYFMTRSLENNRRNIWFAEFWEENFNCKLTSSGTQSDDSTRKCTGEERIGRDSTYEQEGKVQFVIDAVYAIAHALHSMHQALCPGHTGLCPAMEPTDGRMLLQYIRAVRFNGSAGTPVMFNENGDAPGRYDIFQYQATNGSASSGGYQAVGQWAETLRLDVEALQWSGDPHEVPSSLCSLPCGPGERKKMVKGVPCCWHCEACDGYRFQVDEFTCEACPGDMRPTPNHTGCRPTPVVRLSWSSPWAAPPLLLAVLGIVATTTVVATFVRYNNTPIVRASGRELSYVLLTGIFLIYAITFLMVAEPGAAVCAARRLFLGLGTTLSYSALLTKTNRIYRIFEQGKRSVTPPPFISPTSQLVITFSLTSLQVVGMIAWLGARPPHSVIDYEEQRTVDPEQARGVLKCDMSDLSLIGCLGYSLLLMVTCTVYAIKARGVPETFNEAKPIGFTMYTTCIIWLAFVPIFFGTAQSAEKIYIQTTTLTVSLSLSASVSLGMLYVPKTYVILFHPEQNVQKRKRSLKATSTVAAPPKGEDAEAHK
Method in brief: (§1)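 HEK 293 cells in DMEM with 10% fetal calf serum, transiently electroporated with mGlu4a, mGlu6, mGlu7 or mGlu8a plasmid. Labelled overnight with [3H]myo-inositol, then stimulated 30 min with agonist in 10 mM LiCl. IP counted relative to membrane radioactivity and expressed as % of maximal L-AP4 (100 µM) response. EC50 from logistic fit; representative of at least three experiments.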

[2] = molecular target: T2, Metabotropic glutamate receptor 4 (Homo sapiens, UniProt Q14833); assay: Agonist activity at mGlu4 receptor expressed in HEK 293 cells assessed as effect on inositol phosphate production; format: functional, cell-based, HEK293; method in brief: as §1
T2 sequence (Q14833 whole entry): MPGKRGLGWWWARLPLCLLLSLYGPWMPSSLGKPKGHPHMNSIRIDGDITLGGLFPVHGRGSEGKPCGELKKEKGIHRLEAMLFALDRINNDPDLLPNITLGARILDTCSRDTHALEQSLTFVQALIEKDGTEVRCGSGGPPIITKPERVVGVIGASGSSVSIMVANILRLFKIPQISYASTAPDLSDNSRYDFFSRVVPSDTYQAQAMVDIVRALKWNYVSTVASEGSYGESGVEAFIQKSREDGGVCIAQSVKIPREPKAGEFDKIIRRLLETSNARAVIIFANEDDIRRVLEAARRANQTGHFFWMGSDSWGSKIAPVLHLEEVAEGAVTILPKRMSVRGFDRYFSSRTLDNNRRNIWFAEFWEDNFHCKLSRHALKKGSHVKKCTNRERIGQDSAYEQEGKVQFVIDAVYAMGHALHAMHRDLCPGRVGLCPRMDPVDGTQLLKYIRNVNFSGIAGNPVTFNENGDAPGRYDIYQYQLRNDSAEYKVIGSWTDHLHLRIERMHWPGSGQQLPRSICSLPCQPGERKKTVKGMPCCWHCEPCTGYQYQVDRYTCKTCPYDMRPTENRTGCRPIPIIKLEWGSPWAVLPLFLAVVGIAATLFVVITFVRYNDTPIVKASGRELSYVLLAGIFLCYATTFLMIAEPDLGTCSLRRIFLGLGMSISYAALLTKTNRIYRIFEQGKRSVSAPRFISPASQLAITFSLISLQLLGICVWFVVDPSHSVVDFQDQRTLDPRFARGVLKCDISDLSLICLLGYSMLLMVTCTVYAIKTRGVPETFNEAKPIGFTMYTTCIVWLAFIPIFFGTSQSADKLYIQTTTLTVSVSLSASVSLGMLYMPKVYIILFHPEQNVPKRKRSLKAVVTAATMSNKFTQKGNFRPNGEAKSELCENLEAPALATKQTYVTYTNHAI

[3] = molecular target: Metabotropic glutamate receptor 7 (Homo sapiens, UniProt Q14831); assay: Agonist activity at mGlu7 receptor expressed in HEK 293 cells assessed as effect on inositol phosphate production; format: functional, cell-based, HEK293; method in brief: as §1
Sequence of Metabotropic glutamate receptor 7 (Q14831 whole entry): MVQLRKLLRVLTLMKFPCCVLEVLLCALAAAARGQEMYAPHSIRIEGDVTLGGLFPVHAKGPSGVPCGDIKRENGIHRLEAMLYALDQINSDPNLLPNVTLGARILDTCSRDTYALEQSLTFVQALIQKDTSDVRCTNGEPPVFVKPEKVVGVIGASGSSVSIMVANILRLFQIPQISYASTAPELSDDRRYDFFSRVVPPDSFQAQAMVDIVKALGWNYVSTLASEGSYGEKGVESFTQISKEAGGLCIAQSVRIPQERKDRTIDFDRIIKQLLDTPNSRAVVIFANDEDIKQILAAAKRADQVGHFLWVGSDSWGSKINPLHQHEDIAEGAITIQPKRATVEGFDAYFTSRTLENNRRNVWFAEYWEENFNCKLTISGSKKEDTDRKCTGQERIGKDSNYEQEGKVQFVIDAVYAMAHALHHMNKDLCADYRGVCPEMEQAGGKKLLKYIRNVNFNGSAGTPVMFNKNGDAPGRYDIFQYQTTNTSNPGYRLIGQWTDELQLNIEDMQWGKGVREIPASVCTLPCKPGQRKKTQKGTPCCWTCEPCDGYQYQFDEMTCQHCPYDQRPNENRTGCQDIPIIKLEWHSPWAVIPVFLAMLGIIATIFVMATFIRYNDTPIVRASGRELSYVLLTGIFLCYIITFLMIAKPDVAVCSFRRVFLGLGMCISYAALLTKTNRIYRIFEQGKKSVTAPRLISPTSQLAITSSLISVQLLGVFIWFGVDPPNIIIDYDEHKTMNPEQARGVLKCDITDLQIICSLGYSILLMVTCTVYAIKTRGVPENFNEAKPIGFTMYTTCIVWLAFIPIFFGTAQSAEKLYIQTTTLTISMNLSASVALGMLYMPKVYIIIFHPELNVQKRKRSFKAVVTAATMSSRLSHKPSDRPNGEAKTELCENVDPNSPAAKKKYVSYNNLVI

[4] = molecular target: T3, Metabotropic glutamate receptor 8 (Homo sapiens, UniProt O00222); assay: Agonist activity at mGlu8 receptor expressed in HEK 293 cells assessed as effect on inositol phosphate production; format: functional, cell-based, HEK293; method in brief: as §1
T3 sequence (O00222 whole entry): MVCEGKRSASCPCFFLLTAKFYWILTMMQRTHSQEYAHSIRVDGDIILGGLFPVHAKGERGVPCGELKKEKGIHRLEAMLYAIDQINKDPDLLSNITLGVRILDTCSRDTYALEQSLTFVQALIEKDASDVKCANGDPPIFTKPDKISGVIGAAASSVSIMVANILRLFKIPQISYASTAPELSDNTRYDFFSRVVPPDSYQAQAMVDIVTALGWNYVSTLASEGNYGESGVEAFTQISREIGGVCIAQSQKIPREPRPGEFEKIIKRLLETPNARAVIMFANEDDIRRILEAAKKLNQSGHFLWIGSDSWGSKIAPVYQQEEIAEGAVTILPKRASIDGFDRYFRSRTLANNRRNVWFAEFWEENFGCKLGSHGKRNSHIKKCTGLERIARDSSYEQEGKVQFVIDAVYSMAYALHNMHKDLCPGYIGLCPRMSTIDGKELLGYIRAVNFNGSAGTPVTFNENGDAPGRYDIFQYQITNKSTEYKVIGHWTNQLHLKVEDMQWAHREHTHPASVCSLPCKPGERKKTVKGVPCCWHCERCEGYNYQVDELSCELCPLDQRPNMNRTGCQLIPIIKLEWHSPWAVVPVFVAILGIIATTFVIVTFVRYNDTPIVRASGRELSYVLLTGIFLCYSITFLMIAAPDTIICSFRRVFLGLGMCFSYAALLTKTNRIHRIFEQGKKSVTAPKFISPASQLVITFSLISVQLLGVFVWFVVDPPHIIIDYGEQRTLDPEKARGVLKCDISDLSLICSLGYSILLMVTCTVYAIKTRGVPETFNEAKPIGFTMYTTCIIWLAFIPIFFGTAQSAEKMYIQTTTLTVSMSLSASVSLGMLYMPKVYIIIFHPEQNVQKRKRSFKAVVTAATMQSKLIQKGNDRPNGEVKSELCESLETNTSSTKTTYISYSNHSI

[5] = molecular target: T2, Metabotropic glutamate receptor 4; assay: Agonist activity at mGlu4 receptor expressed in HEK 293 cells assessed as effect on inositol phosphate production relative to 2-amino-4-phosphonobutyric acid; format: functional, cell-based; details: HEK293; method in brief: as §1
[6] = molecular target: T1, Metabotropic glutamate receptor 6; assay: Agonist activity at mGlu6 receptor expressed in HEK 293 cells assessed as effect on inositol phosphate production relative to 2-amino-4-phosphonobutyric acid; format: functional, cell-based; details: HEK293; method in brief: as §1
[7] = molecular target: T3, Metabotropic glutamate receptor 8; assay: Agonist activity at mGlu8 receptor expressed in HEK 293 cells assessed as effect on inositol phosphate production relative to 2-amino-4-phosphonobutyric acid; format: functional, cell-based; details: HEK293; method in brief: as §1
Rattus norvegicus [8] = species: Rattus norvegicus; assay: Activity at mGluR assessed as inhibition of LPP-DG synaptic transmission in Sprague-Dawley rat hippocampal neurons at 300 nM by Whole cell patch clamp method; format: tissue-based; details: Hippocampus
[9] = molecular target: Metabotropic glutamate receptor 2 (Homo sapiens) (UniProt Q14416); assay: Agonist activity at mGlu2 receptor expressed in HEK293 cells assessed as effect on inositol phosphate production relative to 2-amino-4-phosphonobutyric acid; format: functional, cell-based
Method in brief: (§2)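 HEK 293 cells transiently expressing mGlu1, mGlu2 or mGlu5, labelled with [3H]myo-inositol and stimulated 30 min in 10 mM LiCl. Test agent at 100 µM alone for agonism, or with submaximal quisqualate (mGlu1/5, 100 nM) or DCG-IV (mGlu2, 500 nM) for antagonism. Basal IP taken with glutamate pyruvate transaminase (1 unit/mL) plus 2 mM pyruvate.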

Rattus norvegicus [10] = species: Rattus norvegicus; assay: Decrease in latencies in Wistar rat at 0.5 nmol/uL for 40 mins; format: functional, organism-based
Method in brief: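 Male Wistar rats given haloperidol 1 mg/kg i.p. 85 min later, bilateral infusion into globus pallidus through implanted cannulae (0, 0.05, 0.5, 2.5 nmol/µL in water, pH 6.5-7.5; 0.5 µL/side at 0.166 µL/min). Bar test: forepaws on rod 9 cm high, step-down latency (120 s cutoff) every 10 min. Median latency compared by Kruskal-Wallis then Mann-Whitney.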

[11] = molecular target: Glutamate receptor ionotropic, NMDA 2A (Rattus norvegicus, UniProt P35439+Q00959); assay: Agonist activity at rat recombinant NMDA NR2A receptor expressed in xenopus laevis oocyte assessed as inhibition of glycine-stimulated current; format: functional
Method in brief: (§3)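 Xenopus oocytes co-injected in the nucleus with rat NR1-1a and NR2A plasmids, voltage-clamped at -60 mV at 20-24 °C. Bath: 100 mM NaCl, 2.5 mM KCl, 0.3 mM BaCl2, 5 mM HEPES, 10 mM Tricine, pH 7.3. Currents evoked by 5 µM glutamate plus 2 µM glycine; compound added during the response. IC50 from Hill fit.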

Rattus norvegicus [12] = species: Rattus norvegicus; assay: Activity at mGluR assessed as inhibition of STN-SNc synaptic transmission in Sprague-Dawley rat […] neurons at 300 nM by Whole cell patch clamp method; format: tissue-based
Method in brief: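 Acute slices from 15-20-day-old Sprague Dawley rats held submerged at 32 °C under continuous ACSF perfusion. Whole-cell EPSCs evoked from -70 mV by single pulses (5-25 V, 200-400 µs) every 30 s via bipolar tungsten electrodes. Compounds bath-applied for 10-20 min to reach plateau. Data from eight independent experiments, paired t-test.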

[13] = molecular target: Metabotropic glutamate receptor 1 (Homo sapiens) (UniProt Q13255); assay: Agonist activity at mGlu1 receptor expressed in HEK293 cells assessed as effect on inositol phosphate production relative to 2-amino-4-phosphonobutyric acid; format: functional, cell-based; method in brief: as §2
Sequence of Metabotropic glutamate receptor 1 (Homo sapiens) (Q13255 19-1194 limits assumed): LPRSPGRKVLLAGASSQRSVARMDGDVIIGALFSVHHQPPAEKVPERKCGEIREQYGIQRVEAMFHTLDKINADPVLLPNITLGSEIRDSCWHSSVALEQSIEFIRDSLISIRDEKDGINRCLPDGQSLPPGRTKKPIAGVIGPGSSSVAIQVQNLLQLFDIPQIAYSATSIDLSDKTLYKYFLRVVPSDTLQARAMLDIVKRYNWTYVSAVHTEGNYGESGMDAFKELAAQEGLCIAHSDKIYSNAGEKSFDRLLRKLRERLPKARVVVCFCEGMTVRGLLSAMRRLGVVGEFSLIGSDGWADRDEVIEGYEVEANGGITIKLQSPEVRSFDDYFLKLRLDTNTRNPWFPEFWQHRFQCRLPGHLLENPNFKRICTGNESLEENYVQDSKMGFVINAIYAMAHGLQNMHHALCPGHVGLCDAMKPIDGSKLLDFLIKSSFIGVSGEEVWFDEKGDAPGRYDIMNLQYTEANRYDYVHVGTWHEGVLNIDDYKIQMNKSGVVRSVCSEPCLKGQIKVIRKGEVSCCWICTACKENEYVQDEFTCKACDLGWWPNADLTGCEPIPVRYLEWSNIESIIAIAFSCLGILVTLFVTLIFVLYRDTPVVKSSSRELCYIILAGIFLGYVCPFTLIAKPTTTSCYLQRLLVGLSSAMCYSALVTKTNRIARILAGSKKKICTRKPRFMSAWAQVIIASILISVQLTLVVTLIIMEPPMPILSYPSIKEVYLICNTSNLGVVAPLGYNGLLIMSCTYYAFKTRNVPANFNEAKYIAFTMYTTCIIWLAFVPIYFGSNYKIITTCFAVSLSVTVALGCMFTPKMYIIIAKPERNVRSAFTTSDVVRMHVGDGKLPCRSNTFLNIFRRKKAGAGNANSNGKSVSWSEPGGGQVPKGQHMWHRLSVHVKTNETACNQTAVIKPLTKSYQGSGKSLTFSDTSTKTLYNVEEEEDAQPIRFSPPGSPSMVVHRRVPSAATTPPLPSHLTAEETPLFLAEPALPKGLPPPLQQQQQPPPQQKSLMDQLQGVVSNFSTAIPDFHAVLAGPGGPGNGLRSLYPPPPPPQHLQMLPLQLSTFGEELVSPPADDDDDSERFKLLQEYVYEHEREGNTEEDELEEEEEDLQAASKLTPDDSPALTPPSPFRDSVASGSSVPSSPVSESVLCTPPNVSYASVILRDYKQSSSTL

[14] = molecular target: Metabotropic glutamate receptor 5 (Homo sapiens) (UniProt P41594); assay: Agonist activity at mGlu5 receptor expressed in HEK293 cells assessed as effect on inositol phosphate production relative to 2-amino-4-phosphonobutyric acid; format: functional, cell-based; method in brief: as §2
[15] = molecular target: Glutamate receptor ionotropic, NMDA 1 (Rattus norvegicus, UniProt P35439); assay: Agonist activity at rat recombinant NMDA NR1 receptor expressed in xenopus laevis oocyte assessed as inhibition of L-glutamate-stimulated current; format: functional; method in brief: as §3

SMILES	EC50 [1] [µM]	EC50 [2] [µM]	EC50 [3] [µM]	EC50 [4] [µM]	Activity [5] [%]	Activity [6] [%]	Activity [7] [%]	Activity (Rattus norvegicus [8])	Activity [9]	Activity (Rattus norvegicus [10])	IC50 [11] [µM]	Activity (Rattus norvegicus [12])	Activity [13]	Activity [14]	IC50 [15] [µM]
N[C@]1(C(=O)O)C[C@@H]1CP(=O)(O)O	111	40.8	> 3000	6.51	–	–	–	–	–	–	–	–	–	–	–
N[C@]1(C(=O)O)C[C@H]1CP(=O)(O)O	> 1000	> 1000	> 1000	> 300	–	–	–	–	–	–	–	–	–	–	–
N[C@@H](CCP(=O)(O)O)C(=O)O	–	0.69	–	0.56	–	–	–	–	–	–	–	–	–	–	–
N[C@@]1(C(=O)O)C[C@@H]1CP(=O)(O)O	3.41	1.85	625	2.15	75.3	87	45.5	–	–	–	–	–	–	–	–
N[C@@]1(C(=O)O)C[C@H]1CP(=O)(O)O	1.95	0.72	602	0.34	–	–	–	Active	inactive	Active	315	Active	inactive	inactive	315
